Test results reported in ChEMBL document CHEMBL5252569, “Synthesis and biological evaluation of new β-D-N4-hydroxycytidine analogs against SARS-CoV-2, influenza viruses and DENV-2” (Bioorg Med Chem Lett, 2023).

Experiments:
[1] = tested on: Vero; assay: (§1) Cytotoxicity against African green monkey Vero cells assessed as reduction in cell viability incubated for 24 hrs by MTT assay; format: toxicity, cell-based; conditions: chlorocebus sabaeus, vero, 24 h
Summary of the method: (§2)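 Viability of non-infected or infected cells (Vero CCL-81 or MDCK CCL-34) measured by MTT; CC50 calculated by nonlinear regression.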

[2] = tested on: SARS-CoV-2; assay: (§3) Antiviral activity against SARS-CoV-2 (hCoV-19/Korea/KCDC-06/2020) infected in African green monkey Vero cells preincubated with cells for 24 hrs followed by viral infection and measured after 24 hrs by DAPI-staining based fluorescence assay; format: functional, organism-based; conditions: Severe acute respiratory syndrome coronavirus 2, hCoV-19/Korea/KCDC-06/2020, Vero
[3] = tested on: Influenza A virus; assay: (§4) Antiviral activity against Influenza A virus A/Puerto Rico/8/34 (H1N1) infected in MDCK cells assessed as reduction in virus-induced cytopathic effect pre-infected with cells for 1 hrs followed by compound addition and measured after 3 days by fluorescein diacetate-based cell viability assay; format: functional, organism-based
[4] = tested on: MDCK; assay: (§5) Cytotoxicity against MDCK cells assessed as reduction in cell viability measured for 48 hrs by MTT assay; format: toxicity, cell-based, Canis lupus familiaris; conditions: dog, mdck, 48 h; summary of the method: as §2
[5] = tested on: Influenza A virus; assay: (§6) Antiviral activity against Influenza A virus A/Hong Kong/8/68 (H3N2) infected in MDCK cells assessed as reduction in virus-induced cytopathic effect pre-infected with cells for 1 hrs followed by compound addition and measured after 3 days by fluorescein diacetate-based cell viability assay; format: functional, organism-based
[6] = tested on: Influenza B virus; assay: (§7) Antiviral activity against Influenza B virus B/Lee/40 infected in MDCK cells assessed as reduction in virus-induced cytopathic effect pre-infected with cells for 1 hrs followed by compound addition and measured after 3 days by fluorescein diacetate-based cell viability assay; format: functional, organism-based; conditions: B/Lee/40, MDCK
[7] = tested on: dengue virus type 2; assay: Antiviral activity against Dengue virus 2 infected in hamster BHK-21 cells incubated for 48 hrs by renilla luciferase based assay; format: functional, organism-based; conditions: BHK-21, 48 h
Summary of the method: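 DENV-2 replicon-bearing BHK-21 cells (DENV2-BHK); replication read out with a Renilla luciferase assay system; EC50 calculated by nonlinear regression.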

[8] = (§8) Cytotoxicity against hamster BHK-21 cells incubated for 4 days by MTS assay; format: toxicity, cell-based, Mesocricetus auratus; conditions: BHK-21 cells, time 4 day
[9] = as §5; format: toxicity, cell-based, Canis lupus familiaris; conditions: dog, MDCK cells; summary of the method: as §2
[10] = tested on: BHK-21; assay: as §8; format: toxicity, cell-based, Mesocricetus auratus; conditions: bhk-21, 96 h, time 4 day
[11] = tested on: SARS-CoV-2; assay: as §3, with “Potency index, ratio of beta-D-N4-hydroxycytidine EC50 to test compound EC50 for antiviral activity against antiviral” for “Antiviral”; format: functional, Severe acute respiratory syndrome coronavirus 2; conditions: time 48 hrs
[12] = tested on: SARS-CoV-2; assay: as §3, with “Potency index, ratio of MK-4482 EC50 to test compound EC50 for antiviral activity against antiviral” for “Antiviral”; format: functional, Severe acute respiratory syndrome coronavirus 2; conditions: time 48 hrs
[13] = tested on: Influenza B virus; assay: as §7, with “Potency index, ratio of MK-4482 EC50 to test compound EC50 for antiviral” for “Antiviral”; format: functional; conditions: time 3 day
[14] = tested on: dengue virus type 2; assay: Potency index, ratio of MK-4482 EC50 to test compound EC50 for antiviral activity against Dengue virus 2 infected in hamster BHK-21 cells incubated for 48 hrs by renilla luciferase based assay; format: functional
[15] = tested on: SARS-CoV-2; assay: as §3, with “Potency index, ratio of remdesivir EC50 to test compound EC50 for antiviral” for “Antiviral”; format: functional, Severe acute respiratory syndrome coronavirus 2; conditions: time 48 hrs
[16] = tested on: Influenza A virus; assay: as §4, with “Potency index, ratio of ribavirin EC50 to test compound EC50 for antiviral” for “Antiviral”; format: functional; conditions: time 3 day
[17] = tested on: Influenza A virus; assay: as §6, with “Potency index, ratio of ribavirin EC50 to test compound EC50 for antiviral” for “Antiviral”; format: functional; conditions: time 3 day
[18] = tested on: Influenza B virus; assay: as §7, with “Potency index, ratio of ribavirin EC50 to test compound EC50 for antiviral” for “Antiviral”; format: functional; conditions: time 3 day
[19] = tested on: dengue virus type 2; assay: Potency index, ratio of […] for antiviral activity against Dengue virus 2 infected in hamster BHK-21 cells incubated for 48 hrs by renilla luciferase based assay; format: functional
[20] = tested on: Influenza B virus; assay: as §7, with “Potency index, ratio of T-705 EC50 to test compound EC50 for antiviral” for “Antiviral”; format: functional; conditions: time 3 day
[21] = as §1; format: toxicity, cell-based; conditions: chlorocebus sabaeus, Vero cells; summary of the method: as §2

Row | SMILES | CC50 [1] [µM] | EC50 [2] [µM] | EC50 [3] [µM] | CC50 [4] [µM] | EC50 [5] [µM] | EC50 [6] [µM] | EC50 [7] [µM] | CC50 at 96 h [8] [µM] | also measured
1 | CCOC(=O)[C@H](Cc1ccccc1)Nc1ccn([C@@H]2O[C@H](CO)[C@@H](O)[C@H]2O)c(=O)n1 | > 100 | > 100 | > 100 | > 100 | > 100 | > 100 | 100 | 100 | 
2 | CCOC(=O)CNc1ccn([C@@H]2O[C@H](CO)[C@@H](O)[C@H]2O)c(=O)n1 | > 100 | > 100 | > 100 | > 100 | > 100 | > 100 | 100 | 100 | 
3 | NC12CC3CC(CC(C3)C1)C2 [AMANTADINE] |  |  | > 100 |  | 6.4 | > 100 |  |  | 
4 | NC(=O)c1ncn([C@@H]2O[C@H](CO)[C@@H](O)[C@H]2O)n1 [RIBAVIRIN] |  |  |  |  |  | 33.3 | 1.16 |  | CC50 at 48 h [9]: > 100 µM; CC50 [10]: 5.46 µM
5 | CC(C)C(=O)ONc1ccn([C@@H]2O[C@H](CO)[C@@H](O)[C@H]2O)c(=O)n1 |  | 3.5 | 5.8 |  | 7.3 | 3.4 | 3.95 |  | CC50 [10]: 10.8 µM; Ratio EC50 [11]: >4.7; Ratio EC50 [12]: 3.4; Ratio EC50 [13]: 7; Ratio EC50 [14]: 5.9; Ratio EC50 [15]: 3; Ratio EC50 [16]: 6; Ratio EC50 [17]: 5; Ratio EC50 [18]: 10; Ratio EC50 [19]: 3; Ratio EC50 [20]: 2
6 | CC(C)C(=O)OC[C@H]1O[C@@H](n2ccc(NO)nc2=O)[C@H](O)[C@@H]1O [MOLNUPIRAVIR] |  | 11.8 | 6.6 |  | 6 | 23.8 | 23.4 |  | CC50 [10]: 42.2 µM
7 | NNc1ccn([C@@H]2O[C@H](CO)[C@@H](O)[C@H]2O)c(=O)n1 | > 100 | > 100 | > 100 | > 100 | > 100 | > 100 | 100 | 100 | 
8 | CC(C)(C)OC(=O)NNc1ccn([C@@H]2O[C@H](CO)[C@@H](O)[C@H]2O)c(=O)n1 | > 100 | > 100 | > 100 | > 100 | > 100 | > 100 | 100 | 100 | 
9 | NC(=O)c1nc(F)cnc1O |  |  | 3.2 |  | 8.5 | 7.6 |  |  | 
10 | CCOC(=O)[C@H](C)Nc1ccn([C@@H]2O[C@H](CO)[C@@H](O)[C@H]2O)c(=O)n1 | > 100 | > 100 | > 100 | > 100 | > 100 | > 100 | 100 | 100 | 
11 | O=c1nc(NCCO)ccn1[C@@H]1O[C@H](CO)[C@@H](O)[C@H]1O |  | > 100 | > 100 |  | > 100 | > 100 | 100 | 100 | CC50 at 24 h [21]: > 100 µM; CC50 at 48 h [9]: > 100 µM
12 | CCOC(=O)[C@H](CC(C)C)Nc1ccn([C@@H]2O[C@H](CO)[C@@H](O)[C@H]2O)c(=O)n1 | > 100 | > 100 | > 100 | > 100 | > 100 | > 100 | 100 | 100 | 
13 | CCC(CC)COC(=O)[C@H](C)N[P@](=O)(OC[C@H]1O[C@@](C#N)(c2ccc3c(N)ncnn23)[C@H](O)[C@@H]1O)Oc1ccccc1 |  |  |  |  |  |  |  |  | CC50 at 24 h [21]: > 100 µM
14 | O=c1nc(NO)ccn1[C@@H]1O[C@H](CO)[C@@H](O)[C@H]1O [N-HYDROXYCYTIDINE] | 16.5 | > 16.5 | 1.7 | > 100 | 2.3 | < 1.2 | 2.84 |  | CC50 [10]: 5.75 µM
